From ChEMBL document CHEMBL1147849, “Synthesis and recognition of novel isonucleoside triphosphates by DNA polymerases” (Bioorg Med Chem, 2007)
Activity calls are given as the source filed them. No cut-off for these calls is given here.

Columns and labels:
[1] = system: Thermus aquaticus; assay: Inhibition of Thermus acquaticus DNA polymerase-mediated DNA synthesis assessed as DNA chain termination
In short: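 Taq polymerase primer extension: 25-mer template (A, T, G or C at the first target site) and 5′-FITC 17-mer primer, 20 pmol each. Buffer was 50 mM KCl, 10 mM Tris–HCl pH 9.0, 1.5 mM MgCl₂, 0.1% Triton X-100. Triphosphate or dNTPs 1 nmol each, 2 U enzyme, 50 °C for 1.5 h. Read-out by denaturing polyacrylamide gel electrophoresis.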

[2] = Inhibition of 9 Nm DNA polymerase-mediated DNA synthesis assessed as DNA chain termination
In short: (§1)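 25-mer template (four variants, each with A, T, G or C at the first target site) annealed to a 5′-FITC 17-mer primer, 20 pmol each. Annealing was done by cooling quickly from 90 to 0 °C in buffer: 10 mM KCl, 10 mM (NH₄)₂SO₄, 20 mM Tris–HCl pH 8.8, 2 mM MgSO₄, 0.1% Triton X-100. Reactions held triphosphate or dNTPs (1 nmol each) and 2 U polymerase, 50 °C, 1.5 h. Products were resolved by denaturing PAGE.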

[3] = Inhibition of Therminator DNA polymerase-mediated DNA synthesis assessed as DNA chain termination; in short: as §1
[4] = Inhibition of Vent(exo-) DNA polymerase-mediated DNA synthesis assessed as DNA chain termination; in short: as §1
[5] = Inhibition of Deep Vent(exo-) DNA polymerase-mediated DNA synthesis assessed as DNA chain termination; in short: as §1
[6] = Activity of 9 Nm DNA polymerase enzyme
In short: (§2)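 Kinetics with 9°N DNA polymerase at 0.01 U/µL in the supplier's buffer. Primer was annealed to template 2 (T at the target site), 2 µM primer–template complex, with varying concentrations of dATP or the isonucleoside triphosphate.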

[7] = Ratio of Vmax to Km for 9 Nm DNA polymerase; in short: as §2

| Compound | Activity [1] | Activity [2] | other results |
| --- | --- | --- | --- |
| Nc1nc2c(ncn2[C@H]2CO[C@@H](CCOP(=O)(O)OP(=O)(O)OP(=O)(O)O)[C@@H]2O)c(=O)[nH]1 | Active | Active |  |
| Nc1ncnc2c1ncn2[C@@H]1CO[C@H](COP(=O)(O)OP(=O)(O)OP(=O)(O)O)[C@H]1O | Active | inactive | Activity [3]: inactive; Activity [4]: inactive; Activity [5]: Active |
| Nc1ccn([C@H]2CO[C@@H](CCOP(=O)(O)OP(=O)(O)OP(=O)(O)O)[C@@H]2O)c(=O)n1 | Active | Active |  |
| Nc1ncnc2c1ncn2[C@H]1C[C@H](O)[C@@H](COP(=O)(O)OP(=O)(O)OP(=O)(O)O)O1 |  |  | Km [6]: 0.78 µM; Vmax [6]: 6.73 %/min; Vmax/Km [7]: 8.63e+06 M⁻¹ |

Further lines, with some results ahead:

| Activity [1] | Activity [2] | Compound | other results |
| --- | --- | --- | --- |
| Active | Active | C=CCOC[C@@H]1O[C@@H](COP(=O)(O)OP(=O)(O)OP(=O)(O)O)[C@H](O)[C@H]1n1cc(C)c(=O)[nH]c1=O |  |
| Active | Active | Cc1cn([C@H]2CO[C@@H](CCOP(=O)(O)OP(=O)(O)OP(=O)(O)O)[C@@H]2O)c(=O)[nH]c1=O |  |
